Reference: ChEMBL document CHEMBL4049415, “Kinetin Riboside and Its ProTides Activate the Parkinson's Disease Associated PTEN-Induced Putative Kinase 1 (PINK1) Independent of Mitochondrial Depolarization” (J Med Chem, 2017)
Active and inactive are the calls of the source. The calls are words filed in the database; no cut-off is given here.

Tests used:
[1] = target: T1, cathepsin A (lysosomal protective protein) (Homo sapiens, UniProt P10619); assay: (§1) Stability in pH 7.4 trizma buffer assessed as cathepsin A (unknown origin)-mediated compound hydrolysis by measuring parent compound remaining at 5.0 mg measured after 12 hrs by 31P-NMR spectroscopic analysis; assay type: ADME; settings: cathepsin A in trizma buffer, pH 7.4, read-out: Stability
T1 sequence (P10619 whole entry): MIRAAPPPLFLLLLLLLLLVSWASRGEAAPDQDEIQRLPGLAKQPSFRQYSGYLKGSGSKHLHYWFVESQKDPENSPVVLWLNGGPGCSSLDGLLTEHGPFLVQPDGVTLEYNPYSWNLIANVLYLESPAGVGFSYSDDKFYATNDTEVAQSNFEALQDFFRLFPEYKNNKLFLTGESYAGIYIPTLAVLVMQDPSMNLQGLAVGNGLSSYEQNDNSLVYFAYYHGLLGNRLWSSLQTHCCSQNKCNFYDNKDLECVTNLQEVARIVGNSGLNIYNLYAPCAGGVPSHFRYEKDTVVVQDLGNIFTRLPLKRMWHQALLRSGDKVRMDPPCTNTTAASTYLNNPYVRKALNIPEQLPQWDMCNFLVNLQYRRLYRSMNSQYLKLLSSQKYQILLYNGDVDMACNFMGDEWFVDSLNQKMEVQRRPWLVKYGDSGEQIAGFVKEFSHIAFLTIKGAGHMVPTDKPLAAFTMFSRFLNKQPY

[2] = target: Serine/threonine-protein kinase PINK1, mitochondrial (Homo sapiens) (UniProt Q9BXM7); assay: Activation of FLAG tagged PINK1 (unknown origin) expressed in Flp-In TRex HEK293 cells co-expressing wild-type Parkin assessed as Parkin Ser65 phosphorylation at 50 uM after 24 hrs in absence of CCCP by immunoblotting analysis; assay type: cell-based
[3] = target: T2, Lysosomal protective protein (Homo sapiens, UniProt P10619); assay: Drug level in pH 7.4 trizma buffer treated with phenyl(Isopropoxy-L-alaninyl) kinetin riboside phosphoramidate assessed as cathepsin A (unknown origin)-mediated metabolite formation at 5.0 mg measured after 2 to 12 hrs by 31P-NMR spectroscopic analysis; assay type: ADME
T2 sequence (P10619 whole entry): T1 sequence (P10619 whole entry)

[4] = target: Serine/threonine-protein kinase PINK1, mitochondrial (Homo sapiens) (UniProt Q9BXM7); assay: Activation of FLAG tagged PINK1 (unknown origin) expressed in Flp-In TRex HEK293 cells co-expressing wild-type Parkin assessed as Parkin Ser65 phosphorylation at 50 uM in absence of CCCP by immunoblotting analysis; assay type: cell-based; settings: TDE = time-dependent effect
[5] = target: Serine/threonine-protein kinase PINK1, mitochondrial (Homo sapiens) (UniProt Q9BXM7); assay: Activation of FLAG tagged PINK1 (unknown origin) expressed in Flp-In TRex HEK293 cells co-expressed with Parkin S65A mutant assessed as Parkin phosphorylation at 50 uM in absence of CCCP by immunoblotting analysis; assay type: cell-based
[6] = Chemical stability of compound in pH 1 buffer at 5.0 mg measured at every 20 mins over 12 hrs by 31P-NMR spectroscopic analysis; assay type: physicochemical; settings: pH 1, 12 h
Procedure, shortened: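 Acid stability: 5 mg in methanol-d4 mixed with pH 1 buffer (equal parts 0.2 M HCl and 0.2 M KCl). 31P NMR at 37 °C, spectra every 20 min over 12 h; persistence of parent phosphorus peaks followed.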

[7] = target: T2, Lysosomal protective protein; assay: as §1; assay type: ADME; settings: in vivo, pH 7.4, 12 h
[8] = target: T2, Lysosomal protective protein; assay: Drug metabolism in pH 7.4 trizma buffer assessed as cathepsin A (unknown origin)-mediated (S)-2-((((2R,3S,4R,5R)-5-(6-(furan-2-ylmethylamino)-9H-purin-9-yl)-3,4-dihydroxytetrahydrofuran-2-yl)methoxy)oxidophosphorylamino)propanoate formation at 5.0 mg measured after 2 to 12 hrs by 31P-NMR spectroscopic analysis; assay type: ADME
[9] = target: T2, Lysosomal protective protein; assay: Prodrug activation in pH 7.4 trizma buffer assessed as cathepsin A (unknown origin)-mediated kinetin riboside monophosphate metabolite formation at 5.0 mg measured after 48 hrs by 31P-NMR spectroscopic analysis; assay type: ADME; settings: pH 7.4, 48 h
[10] = tested on: Serum; assay: Metabolic stability of compound in human serum at 5.0 mg measured at even intervals over 11 hrs by 31P-NMR spectroscopic analysis; assay type: ADME, cell-free
Procedure, shortened: (§2)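 Serum stability: 5.0 mg in DMSO-d6 and D2O, thawed human or mouse serum added in the NMR tube. 31P NMR at 37 °C, spectra immediately, at 30 min, then at even intervals over 11 h. Controls were compound without serum, and serum without compound.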

[11] = tested on: Serum; assay: Metabolic stability of the compound in mouse serum at 5.0 mg measured at even intervals over 11 hrs by 31P-NMR spectroscopic analysis; assay type: ADME, cell-free; procedure, shortened: as §2
[12] = target: T2, Lysosomal protective protein; assay: Stability in pH 7.4 trizma buffer assessed as cathepsin A (unknown origin)-mediated compound hydrolysis at 5.0 mg measured after 15 mins by 31P-NMR spectroscopic analysis; assay type: ADME; settings: pH 7.4, 0.25 h
[13] = target: Serine/threonine-protein kinase PINK1, mitochondrial (Homo sapiens) (UniProt Q9BXM7); assay: Activation of FLAG tagged PINK1 (unknown origin) expressed in Flp-In TRex HEK293 cells co-expressed with wild-type Parkin assessed as Parkin Ser65 phosphorylation at 10 uM by immunoblotting analysis; assay type: cell-based; settings: TDE = time-dependent effect

Sequence of Serine/threonine-protein kinase PINK1, mitochondrial (Homo sapiens) (Q9BXM7 whole entry): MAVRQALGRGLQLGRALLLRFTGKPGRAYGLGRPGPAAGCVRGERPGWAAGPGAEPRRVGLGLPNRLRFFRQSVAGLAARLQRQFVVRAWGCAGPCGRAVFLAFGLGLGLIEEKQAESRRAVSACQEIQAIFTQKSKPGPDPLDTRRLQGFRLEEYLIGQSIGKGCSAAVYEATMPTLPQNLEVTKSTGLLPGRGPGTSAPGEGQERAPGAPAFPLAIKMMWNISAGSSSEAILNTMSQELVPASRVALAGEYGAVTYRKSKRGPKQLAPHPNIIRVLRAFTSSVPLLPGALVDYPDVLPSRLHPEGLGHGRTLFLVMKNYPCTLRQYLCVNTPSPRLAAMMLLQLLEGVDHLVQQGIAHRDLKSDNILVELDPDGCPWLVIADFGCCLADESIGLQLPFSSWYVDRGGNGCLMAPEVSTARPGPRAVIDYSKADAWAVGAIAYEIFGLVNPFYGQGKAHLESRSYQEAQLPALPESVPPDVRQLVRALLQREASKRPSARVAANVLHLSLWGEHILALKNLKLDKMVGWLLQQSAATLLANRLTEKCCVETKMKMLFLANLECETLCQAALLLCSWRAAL

For `C[C@H](NP(=O)(OC[C@H]1O[C@@H](n2cnc3c(NCc4ccco4)ncnc32)[C@H](O)[C@@H]1O)Oc1ccccc1)C(=O)OC(C)(C)C` (stereo partly drawn), the remaining at 12 h [1] was 50% and the Activity [2] was “inactive”.

With `C[C@H](NP(=O)(O)OC[C@H]1O[C@@H](n2cnc3c(NCc4ccco4)ncnc32)[C@H](O)[C@@H]1O)C(=O)O` the Drug metabolism [3] was “Metabolite_Detected”.

In the case of `COC(=O)[C@H](C)NP(=O)(OC[C@H]1O[C@@H](n2cnc3c(NCc4ccco4)ncnc32)[C@H](O)[C@@H]1O)Oc1ccccc1` (stereo partly drawn), the Activity [2] was “Active”.

With `c1coc(CNc2ncnc3[nH]cnc23)c1` the Activity [2] was “inactive”.

For `C[C@H](NP(=O)(OC[C@H]1O[C@@H](n2cnc3c(NCc4ccco4)ncnc32)[C@H](O)[C@@H]1O)Oc1ccccc1)C(=O)OCc1ccccc1` (stereo partly drawn), the Activity [4] was “Tde”, the Activity [5] was “inactive” and the Activity [2] was “Active”.

In the case of `OC[C@H]1O[C@@H](n2cnc3c(NCc4ccco4)ncnc32)[C@H](O)[C@@H]1O`, the Activity [2] was “Active”.

With `CC(C)OC(=O)[C@H](C)NP(=O)(OC[C@H]1O[C@@H](n2cnc3c(NCc4ccco4)ncnc32)[C@H](O)[C@@H]1O)Oc1ccccc1` (stereo partly drawn) the Stability [6] was “Stable”, the Stability [7] was “Unstable” and the Drug metabolism [8] was “Metabolite_Detected”. For the same molecule, the Drug metabolism [9] was “Metabolite_Detected”, the Activity [2] was “Active” and the Stability [10] was “Stable”. For the same molecule, the Stability [11] was “Stable” and the Stability [12] was “Stable”.

In the case of `N#CC(C#N)=NNc1cccc(Cl)c1`, the Activity [13] was “Tde”.
